Rows were chosen to be rich in hits. Some 2.1% of all compounds tested hit in one or more screens of this group.
TRPML3 agonist: agonists of human TRPML3 channel; Q8TDD5; HEK293 TRPML3-YFP, Fluo-8 calcium fluorescence; 100% = the carbachol control signal; activation, % at 3 µM; 220,000 tested, 0.29% active; AID 1448;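 active = activation above its plate's cutoff, the mean activation of the plate's test wells plus 3 SD, cut at about 12% in these data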
Target sequence (Q8TDD5 whole entry, looked up): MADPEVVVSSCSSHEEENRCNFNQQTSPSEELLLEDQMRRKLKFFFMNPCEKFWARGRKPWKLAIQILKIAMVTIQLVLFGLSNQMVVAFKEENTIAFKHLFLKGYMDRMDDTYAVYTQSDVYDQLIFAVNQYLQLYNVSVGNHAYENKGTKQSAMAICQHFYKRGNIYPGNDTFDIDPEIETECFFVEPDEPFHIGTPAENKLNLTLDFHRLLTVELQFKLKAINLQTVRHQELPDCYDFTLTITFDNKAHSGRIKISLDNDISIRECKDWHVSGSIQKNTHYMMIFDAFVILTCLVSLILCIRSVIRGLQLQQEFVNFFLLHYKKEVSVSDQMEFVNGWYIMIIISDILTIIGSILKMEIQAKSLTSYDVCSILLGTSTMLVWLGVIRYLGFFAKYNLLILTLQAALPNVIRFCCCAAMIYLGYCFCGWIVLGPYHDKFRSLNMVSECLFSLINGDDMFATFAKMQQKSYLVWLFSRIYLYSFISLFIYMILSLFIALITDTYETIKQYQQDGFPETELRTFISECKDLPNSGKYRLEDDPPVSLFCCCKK
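Test system: TRPML3-YFP stable HEK293 cells. Doses: single point at 3 µM. Incubation: dye loading 1 h 37 °C then 30 min ambient, 125 s read. Signal: Fluo-8 calcium dye fluorescence, ex 470-495, em 515-575 nm. Measure: percent activation from peak-to-basal fluorescence ratio, scaled between DMSO and carbachol.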
CRFR2-BP ag: CRF-BP/CRF-R2 complex agonism; HEK293 CRF-R2/CRF-BP, calcium dye fluorescence (FLIPR); percent of saturating CRF peptide response; activation, % at 13.2 µM; 350,000 tested, 0.46% active; AID 588473;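 active = activation of at least 50%, plus an integration ratio under a set limit after plate pattern correction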
VIM-2 inh: blocks Pseudomonas aeruginosa VIM-2 metallo-beta-lactamase | purified VIM-2, nitrocefin hydrolysis, epi-absorbance fluorescence | inhibition, % at 5.6 µM | 290,000 tested, 0.89% active;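 active = inhibition above the mean of all tested compounds plus 3 SD, cutoff set per screening run, cut at about 7.5% in these data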;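 also: red hydrolysis product quenches plate fluorescence so inhibitors raise well fluorescence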
CRFBP-R2 block: CRF-BP/CRF-R2 complex antagonism; HEK293 CRF-R2/CRF-BP, CRF-induced calcium fluorescence; inhibition, % at 11.8 µM; 350,000 tested, 0.59% active; AID 588475;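 active = inhibition of the ligand-induced calcium signal above about 50% at the single tested concentration, limit read from the data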
zfTRPN1 agonist: activates the zebrafish TRPN1 channel. HEK293 zebrafish TRPN1-YFP, Fluo-8 calcium fluorescence; 100% = response to 87 µM carbachol. 220,000 tested, 0.18% active. activation, % at 3 µM;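 active = activation above its plate's cutoff, the mean activation of test wells on that plate plus 3 SD, cut at about 19% in these data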
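Control set: carbachol 87 µM as high control, DMSO as low control; system: HEK293 stable line with zebrafish TRPN1-YFP; read-out: % activation versus carbachol response; detection: intracellular calcium fluorescence with Fluo-8; doses: single test compound dose, 3 µM nominal, 0.3% DMSO; schedule: dye 1 h 37 °C plus 30 min RT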
IMP-1 inh: inhibitors of Pseudomonas aeruginosa IMP-1 metallo-beta-lactamase; purified IMP-1, nitrocefin hydrolysis, epi-absorbance fluorescence; inhibition, % at 5.6 µM; 290,000 tested, 0.45% active; AID 1556;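 active = inhibition above the mean plus 3 SD of all compounds in the same screening run, cut at about 4.5% in these data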
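Assay system: purified recombinant IMP-1 beta-lactamase. Input: IMP-1 0.2 nM before substrate addition. Buffer or medium: Zinc- and detergent-supplemented HEPES buffer, pH 7.1. Schedule: 25 °C, 15 min preincubation, 25 min reaction. Signal: Epi-absorbance fluorescence, 480 nm excitation, 530 nm emission. Evaluation: percent inhibition from optical density relative to buffer-blank wells.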
Hits are given with their value; . = inactive; / = no result given.

SMILES	TRPML3 agonist	CRFR2-BP ag	VIM-2 inh	CRFBP-R2 block	zfTRPN1 agonist	IMP-1 inh
COc1cc(/C=N/Nc2ncnc3sc4c(c23)CCC4)ccc1O	.	.	10.1	.	.	.
Cc1ccc(Cl)cc1N1CCN(C2CCCCC2NS(=O)(=O)c2ccccc2)CC1 (stereo not drawn)	/	.	.	.	/	.
C#CCOCCOCCOCCNc1nc(N2CCN(C(=O)Cn3cc(CCO)nn3)CC2)nc(N2CCN(C(=O)[C@H](CCCCN)n3cc(CC(C)O)nn3)CC2)n1 (stereo partly drawn)	/	.	/	53	/	/
CN(C)c1cc(-c2ccc(Cl)c(Cl)c2)oc(=O)c1Cl	.	.	.	.	.	5.4
CCOc1ccc(-c2c(C#N)c(N)nc3c2c(=O)n(C)c(=O)n3C)cc1OC	.	.	.	.	.	7.6
CCCc1cc(=O)[nH]c(SCC(=O)N(CCC#N)c2ccc3c(c2)OCCO3)n1	/	.	/	98	/	/
Cc1cccn2c(=O)c3cc(C(=O)N4CCN(C(=O)c5ccco5)CC4)n(C)c3nc12	.	.	.	.	.	.
CCn1nc(C)c(NC(=O)Nc2cccc(Cl)c2Cl)c1C	.	.	.	52.6	.	.
COc1cc(/C=C2\C(=N)N3N=C(S(C)(=O)=O)SC3=NC2=O)ccc1OCCOc1ccc(C)cc1	/	.	.	72	/	.
C=CCn1c2ccccc2c2nnc(SCCN3CCOCC3)nc21	/	.	12	.	/	.
COc1ccc(-c2ccnc3ncnn23)cc1	.	.	.	.	.	.
CSCCC(NC(=O)c1ccco1)C(=O)OCc1cc([N+](=O)[O-])cc2c1OCOC2 (stereo not drawn)	.	56	.	.	.	.
COc1ccc(OCC(=O)NCCCN2CCOCC2)cc1	.	.	.	.	.	.
O=C(Nc1ccncc1)Nc1cccc(Cl)c1	/	.	.	.	/	.
N#C/C(=C\c1ccc(O)c([N+](=O)[O-])c1)c1nc2ccccc2s1	.	.	.	.	.	.
CCN1CCN(c2ccc(NC(=O)c3ccc4c(c3)OCO4)cc2)CC1	.	.	9.3	.	.	.
N#CC(C#N)=C1C=CC=CN1/C(=C\c1ccco1)C(=O)c1ccc(Cl)cc1	.	61	.	.	.	.
O[C@H]1C[C@H](c2ccccc2)N(Cc2cccs2)C[C@@H]1n1cc(-c2ccc(F)cc2)nn1	/	.	/	.	/	/
CSc1ccccc1C(=O)N1CCN(S(=O)(=O)c2sc(C(=O)O)c(C)c2C(=O)O)CC1	/	.	/	84	/	/
CC(=O)C1=C(O)C(=O)N(c2ccccn2)C1c1ccc(C)cc1 (stereo not drawn)	/	.	.	.	/	.
COc1ccccc1C(=O)Nc1ccc(S(=O)(=O)N2CCN(C)CC2)cc1	/	.	/	.	/	/
Cc1ccc(C)c(N(CC(=O)NC(C)(C)C)C(=O)CCC(=O)Nc2nccs2)c1	/	.	.	.	/	.
Cc1ccc(C(C)C)c2c1C(c1ccc3c(c1)OCO3)CC(=O)O2 (stereo not drawn)	/	66.3	/	.	/	/
O=C(NCc1cccc(Cl)c1)c1cccc(S(=O)(=O)N2CCCC2)c1	/	87	/	.	/	/
COc1cc(/C=N/NC2=NCCCCC2)ccc1O	.	.	.	.	.	.
SMILES	TRPML3 agonist	CRFR2-BP ag	VIM-2 inh	CRFBP-R2 block	zfTRPN1 agonist	IMP-1 inh
COc1ccc2cc(C(=O)N3CCN(Cc4ccc5c(c4)OCO5)CC3)[nH]c2c1	/	.	.	50	/	.
CC(C)c1ccc(CNC(=O)C(=O)NCCCn2ccnc2)cc1	.	.	.	.	.	30
Cc1ccccc1C(=O)NNC(=S)NC(=O)c1ccccc1	.	160	.	.	.	.
CC(=O)Nc1ccc(N2C(=O)CSC2c2ccccc2)cc1 (stereo not drawn)	/	.	.	.	/	4.8
CC1CCCCN1C(=O)COC(=O)c1cc([N+](=O)[O-])ccc1N1CCOCC1 (stereo not drawn)	/	.	/	.	/	/
C=CCN1C=C/C(=C\C=C(C#N)C#N)c2ccccc21	.	.	.	.	.	.
Cc1ccc(C)c(CSc2nnc([C@@H]3CCCN3)o2)c1	.	.	.	.	.	5.0
O=S(=O)(c1cnc(Cl)c(Cl)c1)N1CCc2ccccc21	16	.	.	.	.	.
C#CCOCCOCCOCCNc1nc(N2CCN(C(=O)[C@H](CCCCN)n3cc([C@@H](N)C(C)CC)nn3)CC2)nc(N2CCN(C(=O)[C@H](CCCCN)n3cc([C@@H](N)CO)nn3)CC2)n1 (stereo partly drawn)	.	/	.	/	.	.
O=C(Nc1cccc(O)c1)c1ccc(NC(=O)c2cccs2)cc1	/	.	.	68	/	.
O=C(O)CN1C(=O)/C(=C\c2cn(CC(=O)N3CCOCC3)c3ccccc23)SC1=S	.	69	.	.	.	.
CCC(CO)NC(=O)c1ccc(-c2nn(C)c(=O)c3ccccc23)cc1 (stereo not drawn)	.	.	.	.	.	.
CC(=O)c1nc(N2C(=O)CC(Cc3cc(C)cc(C)c3)C2=O)sc1C (stereo not drawn)	.	.	.	.	.	.
CC1=NNC(=O)C1CC(=O)N/N=C/C=C/c1ccccc1 (stereo not drawn)	.	.	.	.	.	.
COC(=O)[C@H](Cc1ccccc1)NS(=O)(=O)c1ccc(F)cc1Br	/	.	/	.	/	/
O=C(O)CCn1c(=S)n(CCC(=O)O)c2ccccc21	.	.	.	.	.	.
NC(=O)CSc1nnnn1-c1ccc2c(c1)OCCO2	.	.	.	81	.	.
COc1ccc(CCNC(=S)NCCc2ccc(OC)c(OC)c2)cc1OC	.	.	.	.	.	.
Cc1ccc(-c2ccc(C(=O)Nc3ccccc3)o2)c2ccccc12	.	.	.	.	.	.
COc1ccc(OC)c(N2CC(O)(c3cccs3)[N+]3=C2SCCC3)c1 (stereo not drawn)	.	.	8.2	.	.	.
C[C@H](CO)N1C[C@H](C)[C@@H](CN(C)C(=O)c2ccccn2)Oc2cc(Br)ccc2S1(=O)=O	/	.	/	.	/	/
CSc1nc(-c2cccs2)c(C#N)c(=O)[nH]1	.	.	.	.	.	.
Cc1ccc(NC(=O)CN2C(=O)S/C(=C/c3ccc(-c4cc(C(=O)O)ccc4C)o3)C2=O)cc1C	.	.	.	.	.	.

High-throughput results from PubChem BioAssay.
